From ChEMBL document CHEMBL3856227, “Identification of the first small-molecule inhibitor of the REV7 DNA repair protein interaction” (Bioorg Med Chem, 2016)
Calls of active or inactive are those of the source. The calls are words filed in the database; no cut-off is given here.

Tests used:
Homo sapiens [1] = organism: Homo sapiens; experiment: Binding affinity to biotin-Avi-tagged REV3L (1846 to 1898 residues)/His-tagged REV7 R124A mutant complex (unknown origin) expressed in Escherichia coli BL21(DE3) at 5 uM incubated for 20 hrs by pulldown assay
In short: (§1)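 Complex at 1 µM (biotin-AviTag-REV3L(1846–1898) co-expressed with His-REV7(R124A), Ni-purified) with 0.5% DMSO, compound (50 µM) or REV3L(1875–1895) peptide (5 µM) in 50 mM HEPES pH 7.4, 150 mM NaCl, 0.1% Tween 20. Shaken at 1500 rpm, 4 °C, 20 h. Streptavidin agarose then added for 4 h. Beads washed, heat-eluted, run on SDS gel, stained. Duplicates.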

Homo sapiens [2] = organism: Homo sapiens; experiment: Inhibition of C-terminal TAMRA-labeled REV3L (1875 to 1895 residues) binding to 5'-MBP-His8/3'-FLAG-tagged REV7 R124A mutant (unknown origin) expressed in Escherichia coli BL21(DE3) at 3 to 300 uM after 4 hrs by fluorescence polarization assay
In short: (§2)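 Compounds serially diluted from 10 mM DMSO stock. 4 h incubation, triplicate. Read at ex 555/em 632 nm, reported in mP. Controls: DMSO, and unlabeled REV3L peptides. Compound autofluorescence checked.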

HeLa [3] = experiment: Cytotoxicity in human HeLa cells assessed as decrease in cell viability at 75 uM after 3 days by alamar blue assay; type: functional, cell-based
In short: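 HeLa cells at 1000/well, attached overnight, then given compound or DMSO in fresh medium, triplicate, for 3 days. alamarBlue added for 3 h, fluorescence read at ex 510/em 590 nm. Viability normalized to DMSO-treated cells.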

[4] = Inhibition of C-terminal TAMRA-labeled REV3L (1875 to 1895 residues) binding to 5'-MBP-His8/3'-FLAG-tagged REV7 R124A mutant (unknown origin) expressed in Escherichia coli BL21(DE3) after 4 hrs by fluorescence polarization assay; set-up: species or system Homo sapiens; in short: as §2
[5] = system: Mitotic spindle assembly checkpoint protein MAD2B (Homo sapiens), Q9UI95 [R124A]; experiment: Binding affinity to 5'-MBP-His8/3'-FLAG-tagged REV7 R124A mutant (unknown origin) expressed in Escherichia coli BL21(DE3) at 200 uM by 1H waterLOGSY NMR method
Mitotic spindle assembly checkpoint protein MAD2B (Homo sapiens), Q9UI95 [R124A], sequence (Q9UI95 whole entry R124A): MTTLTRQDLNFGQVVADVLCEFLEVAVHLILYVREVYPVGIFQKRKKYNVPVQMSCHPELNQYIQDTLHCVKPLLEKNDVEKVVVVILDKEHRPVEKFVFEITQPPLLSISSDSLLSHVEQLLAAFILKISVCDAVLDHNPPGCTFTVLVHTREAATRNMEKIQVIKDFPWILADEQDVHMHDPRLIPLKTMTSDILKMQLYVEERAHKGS

HeLa [6] = experiment: Potentiation of cisplatin-induced anticlonogenic activity in human HeLa cells at 75 uM after 24 hrs by crystal violet staining based assay; type: functional, cell-based
In short: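 HeLa cells at 450/well in 6-well plates, attached overnight. Cisplatin added at indicated concentrations; 24 h later, compound at 75 µM final or DMSO added for another 24 h. Medium then replaced and culture continued 6 days. Fixed in 3.7% formaldehyde, stained with 0.5% crystal violet, colonies over ~40 cells counted. Triplicate. Survival normalized to cisplatin-vehicle (0.9% NaCl) wells.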

COS-7 = experiment: Inhibition of REV7/REV3L protein interaction in African green monkey COS7 cells expressing ICL assessed as inhibition of ICL repair activity at 75 uM after 13 hrs by luciferase reporter gene assay; type: cell-based; conditions: Chlorocebus aethiops
In short: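 COS7 cells at 80,000/well. Medium replaced after 5 h, then transfected with pGL-ICL (10 ng) or pGL4.50 (2.5 ng) plus pRL-TK, FuGENE 6. Cells trypsinized 5 h later and replated in quadruplicate with compound or DMSO. Dual firefly/Renilla luciferase read after 13 h. ICL plasmid signal normalized to non-ICL plasmid. Two-tailed unpaired t-test.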

Homo sapiens [7] = organism: Homo sapiens; experiment: Inhibition of C-terminal biotin-tagged REV3L (1875 to 1895 residues) binding to REV3L (1846 to 1898 residues)/His-tagged REV7 R124A mutant complex (unknown origin) expressed in Escherichia coli BL21(DE3) […] by alphascreen assay
Homo sapiens [8] = organism: Homo sapiens; experiment: Destabilization of biotin-Avi-tagged REV3L (1846 to 1898 residues)/His-tagged REV7 R124A mutant complex (unknown origin) expressed in Escherichia coli BL21(DE3) incubated for 4 hrs by SYPRO orange dye based RT-PCR analysis
In short: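 His-REV7(R124A)/REV3L complex at 5 µM in 25 mM HEPES, 100 mM NaCl, pH 7.3 with SYPRO orange 1:2000. Compound at 500 µM final (10 mM DMSO stock) or DMSO, duplicate, 4 h at room temperature. Ramp 25 to 95 °C at 1 °C/min, ex 492/em 610 nm. Tm taken as inflection point of Boltzmann sigmoid fit.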

Homo sapiens [9] = organism: Homo sapiens; experiment: Binding affinity to biotin-Avi-tagged REV3L (1846 to 1898 residues)/His-tagged REV7 R124A mutant complex (unknown origin) expressed in Escherichia coli BL21(DE3) at 50 uM incubated for 20 hrs by pulldown assay; in short: as §1

Q: For `CC[C@H](C)[C@H](NC(=O)[C@H](CCC(=O)O)NC(=O)[C@H](CCC(=O)O)NC(=O)[C@H](CCCNC(=N)N)NC(=O)[C@H](CO)NC(=O)[C@@H]1CCCN1C(=O)[C@@H]1CCCN1C(=O)[C@H](CO)NC(=O)[C@H](CCSC)NC(=O)[C@H](CC(C)C)NC(=O)[C@@H]1CCCN1C(=O)[C@H](CCCCN)NC(=O)[C@H](CC(C)C)NC(=O)[C@@H](NC(=O)[C@H](CC(N)=O)NC(=O)[C@H](C)N)[C@@H](C)CC)C(=O)N[C@@H](CCSC)C(=O)N[C@@H](C)C(=O)N[C@H](C(=O)N[C@@H](CC(C)C)C(=O)N[C@@H](CC(C)C)C(=O)O)[C@@H](C)O`, which Activity (Homo sapiens [1]) is on record?
A: The Activity was “Active”.

Q: With `CC(=O)N1CCC(Cn2cnc3scc(-c4ccc(C(=O)N5CCOCC5)o4)c3c2=O)CC1` as the compound, how does the inhibition (Homo sapiens [2]) read?
A: The inhibition was “Active”.

Q: For `CC(=O)N1CCC(Cn2cnc3scc(-c4ccc(C)o4)c3c2=O)CC1`, which Activity (HeLa [3]) is on record?
A: Its Activity is “Active”.

Q: And the IC50 [4]?
A: The IC50 was 78 µM.

Q: What about the Activity [5] of the same compound?
A: The Activity was “Active”.

Q: What about the Activity (HeLa [6]) of the same compound?
A: Its Activity is “Active”.

Q: And the inhibition (COS-7)?
A: The inhibition was “Active”.

Q: With `CC(=O)N1CCC(Cn2cnc3scc(-c4ccco4)c3c2=O)CC1` as the compound, how does the inhibition (Homo sapiens [7]) read?
A: Its inhibition is “Active”.

Q: And the Activity (Homo sapiens [8])?
A: Its Activity is “Active”.

Q: And the Activity (Homo sapiens [9])?
A: Its Activity is “Active”.
